Experimental data from ChEMBL document CHEMBL4699532, “Decoding the Papain Inhibitor from Streptomyces mobaraensis as Being Hydroxylated Chymostatin Derivatives: Purification, Structure Analysis, and Putative Biosynthetic Pathway” (J Nat Prod, 2020).

Tests used:
[1] = Inhibition of chymotrypsin (unknown origin) using sucAAPFamc substrate preincubated for 10 mins followed by addition of substrate and measured every 30 sec for 60 mins by fluorescence based assay; set-up: species or system Homo sapiens
Outline: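 Chymotrypsin, 1.5 nM final (added as 15 nM stock), preincubated with inhibitor for 10 min at 30 °C in 100 mM Tris pH 7.8, 10 mM CaCl2. Started with sucAAPFamc (added as 15 μM stock). AMC release read every 30 s for 60 min (ex 350, em 450 nm), in triplicate. IC50 from fitted data.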

Papain = target: T1, Papain (Carica papaya, UniProt P00784); experiment: Inhibition of papaya papain using cbzFRamc substrate preincubated for 10 mins followed by addition of substrate and measured every 30 sec for 60 mins by fluorescence based assay
T1 sequence (P00784 whole entry): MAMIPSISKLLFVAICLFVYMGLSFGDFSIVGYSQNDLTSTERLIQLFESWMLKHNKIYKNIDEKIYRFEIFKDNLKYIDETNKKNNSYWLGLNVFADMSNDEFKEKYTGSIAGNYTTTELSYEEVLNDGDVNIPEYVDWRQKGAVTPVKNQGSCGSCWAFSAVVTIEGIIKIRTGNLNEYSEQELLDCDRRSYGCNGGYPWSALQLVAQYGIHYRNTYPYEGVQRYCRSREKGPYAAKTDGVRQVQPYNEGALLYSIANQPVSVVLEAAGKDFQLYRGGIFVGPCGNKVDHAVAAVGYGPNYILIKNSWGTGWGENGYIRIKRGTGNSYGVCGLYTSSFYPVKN
Outline: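 Papain, 1.5 nM final (added as 15 nM stock), preincubated with inhibitor for 10 min at 30 °C in 50 mM phosphate pH 6.8, 10 mM EDTA, 2 mM DTT. Started with 50 μM cbzFRamc. AMC release read every 30 s for 60 min (ex 350, em 450 nm), in triplicate. IC50 from fitted data.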

Papain (Carica papaya) = target: T2, Papain (Carica papaya) (UniProt P00784); experiment: Binding affinity to papaya papain assessed as change in melting temperature at 200 uM incubated for 15 mins by scanning fluorimetry
T2 sequence (whole entry): T1 sequence (P00784 whole entry)
Outline: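 Melting followed by tryptophan fluorescence at 330 and 350 nm during 1 °C/min heating (differential scanning fluorimetry), run in duplicate. Shift taken as difference from the enzyme's melting point.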

Homo sapiens = organism: Homo sapiens; experiment: Binding affinity to chymotrypsin (unknown origin) assessed as change in melting temperature at 200 uM incubated for 15 mins by scanning fluorimetry
Outline: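 20 μM chymotrypsin held on ice for 15 min with 200 μM inhibitor in 100 mM Tris pH 7.8, 10 mM CaCl2. Melting followed by tryptophan fluorescence at 330 and 350 nm during 1 °C/min heating (differential scanning fluorimetry), run in duplicate. Shift taken as difference from the enzyme's melting point.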

SMILES | IC50 [1] [nM] | IC50 (Papain) [nM] | ΔTm (Papain (Carica papaya)) [°C] | ΔTm (Homo sapiens) [°C]
CC(C)[C@H](NC(=O)[C@@H](NC(=O)N[C@@H](Cc1ccc(O)cc1)C(=O)O)[C@H]1CCNC(=N)N1)C(=O)N[C@H](C=O)Cc1ccc(O)cc1 | 4.8 | 6.3 | 0.9 | 15.1
CC(C)[C@H](NC(=O)[C@@H](NC(=O)N[C@@H](Cc1ccc(O)cc1)C(=O)O)[C@H]1CCNC(=N)N1)C(=O)N[C@H](C=O)Cc1ccccc1 | 7 | 17.8 | 0.9 | 13.5
CC(C)[C@H](NC(=O)[C@H](CCCNC(=N)N)NC(=O)N[C@@H](Cc1ccccc1)C(=O)O)C(=O)N[C@H](C=O)CCCNC(=N)N [ANTIPAIN] | > 30000 | 3.4 | 0.9 | 1.7
CC(=O)N[C@@H](CC(C)C)C(=O)N[C@@H](CC(C)C)C(=O)N[C@H](C=O)CCCNC(=N)N [LEUPEPTIN] | > 30000 | 2.2 | 1 | 0.2
